In general, pIC50 refers to −log10 of the IC50, conventionally taken in molar units.

For series [1], the system named is Plasmodium falciparum. Nature of the series: Antimalarial activity as reduced parasitaemia after 48 hrs against chloroquine, pyrimethamine and proguanil-resistant Plasmodium falciparum W2 infected in type A+ human erythrocytes by flow cytometry. The format is functional, organism-based. The following applies: W2, 48 h. In general terms: Flow cytometry measures light scatter and fluorescence of single cells or particles in a stream.

Series [2] has as its system HepG2. Nature of the series: Cytotoxicity against human HepG2 cells after 72 hrs by MTT assay. The format is cell-based. The following applies: HepG2, 72 h. The method, boiled down: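 HepG2 cells plated in RPMI with 10% FBS and grown 24 h, then exposed to a range of compound concentrations for 72 h at 37 °C, 6% CO₂. MTT (5 mg/mL stock) added for 2 h, formazan dissolved in DMSO and read at 570 nm against 630 nm. Viability expressed as percent of untreated control. CC50 taken from the dose-response curve.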
(Tetrazolium assays rely on reduction of a dye to a coloured formazan, in cell work by metabolically active cells.)

Series [3] deals with K562. Nature of the series: Cytotoxicity against human K562 cells after 72 hrs by flow cytometry. The format is cell-based. To be noted: K562, 72 h. Put shortly:
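Chemosensitive K562 subline, late log phase, in phenol-red-free RPMI with 10% serum. Compound range added in duplicate (DMSO <0.5%). After 72 h at 37 °C, 6% CO₂, cells stained with propidium iodide and live cells in a 100 µL sample counted by flow cytometry. IC50 from non-linear regression of dose-response curves, mean of three independent experiments.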

A short description of series [4]: Selectivity index, ratio IC50 for human HepG2 cells to IC50 for chloroquine, pyrimethamine and proguanil-resistant Plasmodium falciparum W2. The format is functional. The method, boiled down:
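SI = HepG2 IC50 / W2 IC50. MTT 2 h, formazan dissolved in DMSO, absorbance 570 nm (ref 630 nm). Viability as % of untreated control, IC50 from dose-response curve.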

Series [5] can be described thus: Selectivity index, ratio of IC50 for human K562 cells to IC50 for chloroquine, pyrimethamine and proguanil-resistant Plasmodium falciparum W2. The format is toxicity, cell-based. The following applies: K562 cells (cytotoxicity) versus Plasmodium falciparum W2, read-out: Ratio IC50. Put shortly:
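SI = K562 IC50 / W2 IC50. Live cells counted by flow cytometry after propidium iodide stain. IC50 by non-linear regression, mean of three independent experiments.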

pIC50: −log10 of the molar value.

In the case of `Clc1cccc(Nc2nc(C(Cl)(Cl)Cl)nc3ccccc23)c1Cl`, the pIC50 in series [1] is 4.85; in series [2] it was below 4.00; in series [3], below 4.22. Also, the “Ratio IC50” value in series [4] was 7.1. Also, the selectivity ratio in series [5] was above 4.3.

On to `ClC(Cl)(Cl)c1nc(Nc2cccc3ccccc23)c2ccccc2n1`, for which the results for the pIC50 in series [1], in series [2] and in series [3] were 5.22, 4.82 and 5.30, respectively. The “Ratio IC50” value in series [4] is given as 2.5. In addition, in series [5], the selectivity ratio was determined as 0.8.

Consider `Clc1ccc(Cl)c(Nc2nc(C(Cl)(Cl)Cl)nc3ccccc23)c1`, for which the pIC50 in series [1] is 5.77; in series [2], 4.52; in series [3] it was below 5.10. The “Ratio IC50” value in series [4] turned out to be 17.6. The selectivity ratio in series [5] was above 4.7.

`Clc1cc(Cl)cc(Nc2nc(C(Cl)(Cl)Cl)nc3ccccc23)c1`: the figures for the pIC50 in series [1], in series [2] and in series [3] were 5.40, 5.00 and 5.05, respectively. The “Ratio IC50” value in series [4] worked out at 2.5. Moreover, the selectivity ratio in series [5] is 2.2.

For the compound `FC(F)(F)Oc1ccc(Nc2nc(C(Cl)(Cl)Cl)nc3ccccc23)cc1`, the negative logarithm of the IC50 (pIC50) in series [1] is 5.54; in series [2], 5.22; in series [3], 5.22. In series [4], the “Ratio IC50” value is given as 2.1. Also, the selectivity ratio in series [5] stood at 2.1.

`Clc1ccccc1Nc1nc(C(Cl)(Cl)Cl)nc2ccccc12`: the negative-log IC50 (pIC50) is 5.34 in series [1], 4.60 in series [2] and below 4.30 in series [3]. Besides, in series [4], the “Ratio IC50” value came out at 5.5. Further, the selectivity ratio in series [5] is above 10.9.

Consider `ClC(Cl)(Cl)c1nc(NCc2ccccc2)c2ccccc2n1`, for which the figures for the pIC50 in series [1], in series [2] and in series [3] were 5.16, 4.89 and below 4.30, respectively. For the same compound, the “Ratio IC50” value in series [4] was 1.9. Besides, the selectivity ratio in series [5] was above 7.2.

For the compound `Cc1nc(Nc2cccc(C(F)(F)F)c2)c2ccccc2n1`, the pIC50 in series [1] is 4.37; in series [2] it was 4.70; in series [3], 5.00. Also, in series [4], the “Ratio IC50” value was 0.5. Moreover, the selectivity ratio in series [5] was found to be 0.2.

As to `O=[N+]([O-])c1ccc(Nc2nc(C(Cl)(Cl)Cl)nc3ccccc23)cc1`, the pIC50 in series [1] was 5.55; in series [2] it was 5.22; in series [3] it was 5.30. In addition, in series [4], the “Ratio IC50” value amounted to 2.1. In addition, the selectivity ratio in series [5] turned out to be 1.8.

With `CN1CCN(c2nc(C(Cl)(Cl)Cl)nc3ccccc23)CC1`, the pIC50 is 5.25 in series [1], 4.12 in series [2] and 4.19 in series [3]. Further, the “Ratio IC50” value in series [4] was 13.4. The selectivity ratio in series [5] turned out to be 11.6.

Regarding `Clc1ccc(Nc2nc(C(Cl)(Cl)Cl)nc3ccccc23)cc1`, the pIC50 was 5.52 in series [1], 5.05 in series [2] and 4.85 in series [3]. Moreover, the “Ratio IC50” value in series [4] is 3. Also, in series [5], the selectivity ratio worked out at 4.7.

With `Cc1cccc(Nc2nc(C(Cl)(Cl)Cl)nc3ccccc23)c1`, the pIC50 in series [1] was 5.64; in series [2], 4.92; in series [3], 5.05. The “Ratio IC50” value in series [4] is recorded as 5.2. Moreover, the selectivity ratio in series [5] is 3.9.

Turning to `Cc1nc(Nc2cccc(Cl)c2)c2ccccc2n1`, the pIC50 in series [1] was 4.26; in series [2] it was 4.40; in series [3] it was 4.57. Further, the “Ratio IC50” value in series [4] came to 0.7. Further, in series [5], the selectivity ratio came out at 0.5.

`ClC(Cl)(Cl)c1nc(Nc2ccc(Br)cc2)c2ccccc2n1`: the results for the negative logarithm of the IC50 (pIC50) in series [1], in series [2] and in series [3] were 5.82, 5.00 and 4.82, respectively. For the same compound, in series [4], the Ratio IC50 was found to be 5.7. Further, the selectivity ratio in series [5] came to 10.

Regarding `CCCCNc1nc(C(Cl)(Cl)Cl)nc2ccccc12`, the pIC50 in series [1] is 4.84; in series [2], 4.80; in series [3], below 4.30. Further, the “Ratio IC50” value in series [4] is on record as 1.1. The selectivity ratio in series [5] is above 3.5.

As to `ClC(Cl)(Cl)c1nc(N2CCCC2)c2ccccc2n1`, the pIC50 in series [1] was 4.38; in series [2], below 3.60; in series [3], below 3.90. Also, the “Ratio IC50” value in series [4] is above 6. Further, the selectivity ratio in series [5] is above 3.

`CCN(CC)CCCC(C)Nc1ccnc2cc(Cl)ccc12` (stereo not drawn) [CHLOROQUINE] had a pIC50 in series [3] of 4.49.

On to `COc1ccccc1Nc1nc(C(Cl)(Cl)Cl)nc2ccccc12`, for which the pIC50 in series [1] is 5.22; in series [2] it was 4.22; in series [3], 4.22. Besides, the “Ratio IC50” value in series [4] worked out at 10. The selectivity ratio in series [5] stood at 10.

`COc1ccc(Nc2nc(C(Cl)(Cl)Cl)nc3ccccc23)cc1`: the pIC50 in series [1] is 5.22; in series [2], 5.15; in series [3], 5.10. For the same compound, the “Ratio IC50” value in series [4] stood at 1.2. In addition, the selectivity ratio in series [5] was found to be 1.3.

In the case of `COc1cccc2c1C(=O)c1c(O)c3c(c(O)c1C2=O)C[C@@](O)(C(=O)CO)C[C@@H]3O[C@H]1C[C@H](N)[C@H](O)[C@H](C)O1` [DOXORUBICIN], the results for the pIC50 in series [2] and in series [3] were 6.70 and 7.22, respectively.

Regarding `Fc1ccccc1Nc1nc(C(Cl)(Cl)Cl)nc2ccccc12`, the pIC50 in series [1] is 5.05; in series [2], 5.00; in series [3], 4.52. In series [4], the “Ratio IC50” value was 1.1. Also, in series [5], the selectivity ratio was 3.3.

Consider `FC(F)(F)c1ccccc1Nc1nc(C(Cl)(Cl)Cl)nc2ccccc12`, for which the values for the pIC50 in series [1], in series [2] and in series [3] were 5.13, 5.00 and 4.52, respectively. The “Ratio IC50” value in series [4] is 1.4. The selectivity ratio in series [5] is 4.1.

Consider `ClC(Cl)(Cl)c1nc(Nc2ccccc2)c2ccccc2n1`, for which the pIC50 in series [1] is 4.96; in series [2] it was below 4.30; in series [3], below 4.30. In addition, the “Ratio IC50” value in series [4] was above 4.5. Moreover, the selectivity ratio in series [5] is above 4.5.

For the compound `Clc1cccc(Cl)c1Nc1nc(C(Cl)(Cl)Cl)nc2ccccc12`, the pIC50 is 4.66 in series [1], 4.64 in series [2] and 5.00 in series [3]. Further, the “Ratio IC50” value in series [4] was 1.1. Besides, the selectivity ratio in series [5] is 0.5.

With `Cc1ccc(Nc2nc(C(Cl)(Cl)Cl)nc3ccccc23)cc1`, the negative-log IC50 (pIC50) in series [1] was 5.62; in series [2], 5.10; in series [3] it was 5.22. Further, the “Ratio IC50” value in series [4] is given as 3.3. Also, the selectivity ratio in series [5] was 2.5.

For the compound `Fc1cccc(Nc2nc(C(Cl)(Cl)Cl)nc3ccccc23)c1`, the pIC50 in series [1] was 5.40; in series [2] it was 4.80; in series [3], 4.82. Moreover, the Ratio IC50 in series [4] is 1. The selectivity ratio in series [5] amounted to 3.8.

Regarding `ClC(Cl)(Cl)c1nc(Nc2ccccc2Br)c2ccccc2n1`, the pIC50 in series [1] was 5.52; in series [2], below 4.30; in series [3], below 4.52. The “Ratio IC50” value in series [4] was above 16.7. The selectivity ratio in series [5] was above 10.

Consider `O=[N+]([O-])c1ccccc1Nc1nc(C(Cl)(Cl)Cl)nc2ccccc12`, for which the pIC50 in series [1] is 5.52; in series [2], below 4.00; in series [3] it was below 4.22. Also, the “Ratio IC50” value in series [4] is listed as above 33.3. In addition, the selectivity ratio in series [5] was above 20.

Turning to `FC(F)(F)c1cc(Nc2nc(C(Cl)(Cl)Cl)nc3ccccc23)cc(C(F)(F)F)c1`, the results for the negative logarithm of the IC50 (pIC50) in series [1], in series [2] and in series [3] were 5.52, 5.52 and 5.00, respectively. The “Ratio IC50” value in series [4] stood at 1. Also, in series [5], the selectivity ratio was 3.3.

Turning to `Cc1ccccc1Nc1nc(C(Cl)(Cl)Cl)nc2ccccc12`, the pIC50 in series [1] was 5.15; in series [2], 4.62; in series [3], 4.96. Also, the “Ratio IC50” value in series [4] worked out at 3.4. Besides, in series [5], the selectivity ratio was 1.6.

Regarding `COc1cccc(Nc2nc(C(Cl)(Cl)Cl)nc3ccccc23)c1`, the values for the pIC50 in series [1], in series [2] and in series [3] were 5.40, 6.30 and 5.05, respectively. For the same compound, the “Ratio IC50” value in series [4] is on record as 0.1. In addition, the selectivity ratio in series [5] was 2.3.

Regarding `O=[N+]([O-])c1cccc(Nc2nc(C(Cl)(Cl)Cl)nc3ccccc23)c1`, the pIC50 in series [1] is 5.52; in series [2], 5.00; in series [3], 5.30. Further, the “Ratio IC50” value in series [4] is listed as 3.3. Also, in series [5], the selectivity ratio is 1.7.

As to `FC(F)(F)c1ccc(Nc2nc(C(Cl)(Cl)Cl)nc3ccccc23)cc1`, the pIC50 in series [1] is 5.80; in series [2], 5.22; in series [3], 5.40. The “Ratio IC50” value in series [4] is on record as 3.8. For the same compound, in series [5], the selectivity ratio is 2.5.

With `Fc1ccc(Nc2nc(C(Cl)(Cl)Cl)nc3ccccc23)cc1`, the pIC50 in series [1] is 5.27; in series [2], below 4.30; in series [3] it was below 3.90. The “Ratio IC50” value in series [4] is given as above 9.3. For the same compound, the selectivity ratio in series [5] was above 23.1.

Regarding `ClC(Cl)(Cl)c1nc(N2CCOCC2)c2ccccc2n1`, the values for the pIC50 in series [1], in series [2] and in series [3] were 4.83, 4.20 and below 3.90, respectively. In addition, in series [4], the “Ratio IC50” value is given as above 2. In addition, the selectivity ratio in series [5] is above 8.4.
